Measured values published in paper PMC10840928 (Chemistry (Weinheim an der Bergstrasse, Germany), 2023).

Legend:
Aβ42 peptide = Aβ42 peptide (Homo sapiens, UniProt P05067); assay: In vitro Aβ42 aggregation monitoring; assay type: binding; settings: 25 μM peptide, 5 μM probe, 37 °C, 0-40 h
[1] = molecular target: Aβ42 oligomers and fibrils (Homo sapiens, UniProt P05067); assay: Fluorescence turn-on with Aβ42 fibrils and oligomers; assay type: binding; settings: 5 μM compound, 25 μM Aβ42 species, PBS; for fluorescence turn-on effect with Aβ aggregates: excitation 470 nm; for maximum emission wavelength in the presence of Aβ aggregates: for DCM-OH-2-MT the LE peak
Sequence of Aβ42 oligomers and fibrils (P05067 672-713 limits assumed): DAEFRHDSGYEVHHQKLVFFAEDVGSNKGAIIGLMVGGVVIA

[2] = Job's plot analysis of Cu; assay type: physicochemical; settings: PBS pH 7.4, total 30 μM
Method in brief: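 Test compound and Cu(II) mixed in PBS pH 7.4, Cu from 0 to 100 mol %, combined concentration fixed at 30 μM. Equilibrated at least 5 min at room temperature. UV-vis spectra recorded, and stoichiometry read from the break point of the plot versus Cu mole fraction.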

[3] = molecular target: Aβ aggregates in 5xFAD mouse brain sections (Homo sapiens, UniProt P05067); assay: Histological staining of 5xFAD mouse brain sections, colocalization with ThS; settings: 9-month-old 5xFAD brain sections, 10 μM compound, 2.5 μM ThS
Sequence of Aβ aggregates in 5xFAD mouse brain sections (P05067 672-711 limits assumed): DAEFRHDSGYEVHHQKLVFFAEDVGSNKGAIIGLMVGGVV

[4] = pKa by UV-vis spectrophotometric titration; assay type: physicochemical; settings: pH 3-11, I = 0.1 M NaCl
Method in brief: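 About 20 μM test compound in 0.1 M NaCl titrated with small aliquots of 0.2 M NaOH, from low to high pH (3–11). Run at room temperature under moist N2 flow until spectra stopped changing, giving about 30 UV-vis spectra per compound. Constants fitted with HypSpec. Largest pKa assigned to the phenol O-H.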

[5] = Viscosity sensitivity measurement; assay type: physicochemical; settings: 10 μM, ethylene glycol/glycerol mixtures
Method in brief: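 Mixed until no layering, then fluorescence intensity recorded. log I plotted against log η and fitted by linear regression (log I = x log η + A). Slope x taken as sensitivity.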

[6] = test system: Aβ aggregates in 5xFAD mice; assay: Real-time in vivo NIR fluorescence imaging; set-up: species or system mouse; settings: 5 mg/kg
[7] = test system: human neuroblastoma (SH-SY5Y) cells; assay: Alamar Blue cytotoxicity, SH-SY5Y cells; assay type: cell-based; settings: 40 h treatment
Method in brief: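 After seeding at 2.0 × 10⁴/well and 24 h growth, medium changed to MEM/F-12 (1:1)/N-2 for 1 h. Cells exposed 40 h to test compound at varying concentrations. Alamar Blue incubation 90 min at 37 °C, then fluorescence measured at 590 nm with 560 nm excitation.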

[8] = test system: mouse neuroblastoma (N2A) cells; assay: Alamar Blue cytotoxicity, N2A cells; assay type: cell-based; settings: 40 h treatment
Method in brief: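 Cells seeded at 2.0 × 10⁴/well and grown 24 h. Medium switched to DMEM/N-2 for 1 h, then test compound added at a range of concentrations for 40 h. Alamar Blue added and incubated 90 min at 37 °C. Fluorescence read at 590 nm (excitation 560 nm).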

Sequence of Aβ42 peptide (P05067 672-713 limits assumed): as the sequence (P05067 672-713 limits assumed) above

Cc1ccc2c(c1)sc(-c1ccc(N(C)C)cc1)[n+]2C [ThT, Thioflavin T, reference compound]
fluorescence response during Aβ42 aggregation (Aβ42 peptide): minimal fluorescence enhancement from 0–10 h

CN1CCN(C)CCN(Cc2cc(/C=C/C3=CC(=C(C#N)C#N)c4ccccc4O3)ccc2O)CC1 [DCM-OH-1-MT]
fluorescence turn-on effect with Aβ aggregates [1]: fluorescence enhancement
maximum emission wavelength in the presence of Aβ aggregates [1]: ~ 650 nm
stoichiometry of Cu(II)-ligand complexation in solution [2]: mixture of 1:1 and 2:1 ligand-to-Cu complexes

CN1CCN(C)CCN(Cc2cc(/C=C/C=C/C3=CC(=C(C#N)C#N)c4ccccc4O3)ccc2O)CC1 [DCM-OH-2-MT]
second emission peak (ESIPT emission) in the presence of Aβ aggregates [1]: 730 nm
maximum emission wavelength in the presence of Aβ aggregates [1]: 620 nm
labeling pattern of Aβ aggregates on brain sections [3]: bind to the peripheral region of the Aβ aggregates

CN1CCN(C)CCN(Cc2cc(/C=C/C=C/C3=CC(=C(C#N)C#N)c4ccccc4O3)cc(CN3CCN(C)CCN(C)CC3)c2O)CC1 [DCM-OH-2-DT]
pKa of the phenol O-H (largest pKa value) [4]: 9.35
maximum emission wavelength in the presence of Aβ aggregates [1]: about 730 nm
fluorescence response during Aβ42 aggregation (Aβ42 peptide): more significant fluorescence increases at the early stage
viscosity sensitivity (x value) [5]: lowest viscosity sensitivity
stoichiometry of Cu(II)-ligand complexation in solution [2]: only the 1:1 ligand-to-Cu complexes
labeling pattern of Aβ aggregates on brain sections [3]: bind to the peripheral region of the Aβ aggregates
brain NIR fluorescence signal, AD mice vs WT mice ([6]; 7-month-old 5xFAD vs WT, 5-, 15-, 30-min post injection): significantly higher fluorescence signal in AD mice
time to maximum brain fluorescence signal after injection ([6]; jugular vein injection, 7-month-old mice): about 15 min

N#CC(C#N)=C1C=C(/C=C/C=C/c2ccc(O)cc2)Oc2ccccc21 [DCM-OH-2]
pKa of the phenol O-H (largest pKa value) [4]: 11.73
fluorescence turn-on effect with Aβ aggregates [1]: significant fluorescence turn-on effect
maximum emission wavelength in the presence of Aβ aggregates [1]: 620 nm
cytotoxicity [7]: slightly more toxic than the others
fluorescence response during Aβ42 aggregation (Aβ42 peptide): more significant fluorescence increases at the early stage
cytotoxicity [8]: slightly more toxic than the others
labeling pattern of Aβ aggregates on brain sections [3]: binding to the identical core regions of the Aβ aggregates

CN1CCN(C)CCN(Cc2cc(/C=C/C3=CC(=C(C#N)C#N)c4ccccc4O3)cc(CN3CCN(C)CCN(C)CC3)c2O)CC1 [DCM-OH-1-DT]
fluorescence turn-on effect with Aβ aggregates [1]: fluorescence enhancement
maximum emission wavelength in the presence of Aβ aggregates [1]: ~ 650 nm
stoichiometry of Cu(II)-ligand complexation in solution [2]: mixture of 1:1 and 2:1 ligand-to-Cu complexes
